According to ChEMBL document CHEMBL1800039, “Structure-based design of short peptide ligands binding onto the E. coli processivity ring” (J Med Chem, 2011):
pIC50, pKd, pKi: −log10 of the molar value. Where a SMILES comes first, the peptide text is derived from it. [ ]: non-standard residue; d: D form. Phe(3,4-Cl2) = N[C@@H](Cc1ccc(Cl)c(Cl)c1)C(=O)O; Phe(4-Br) = N[C@@H](Cc1ccc(Br)cc1)C(=O)O; Phe(4-Cl) = N[C@@H](Cc1ccc(Cl)cc1)C(=O)O; Phe(4-Me) = Cc1ccc(C[C@H](N)C(=O)O)cc1; hCha = N[C@@H](CCC1CCCCC1)C(=O)O; tBuAla = CC(C)(C)C[C@H](N)C(=O)O; Cha = N[C@@H](CC1CCCCC1)C(=O)O

How the values were obtained:
[1] = Binding affinity to Escherichia coli DNA polymerase 3 subunit beta expressed in Escherichia coli BL21 by SPR analysis
Method in brief: (§1)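 N-His-tagged E. coli β clamp (dnaN in pET15b, BL21, IPTG-induced at 28 C; Ni-NTA then MonoQ) was analysed by SPR on a chip carrying immobilized P1 peptide. For direct binding, β at 0.125–2 μM was injected at 50 μL/min, and background-subtracted data were fit to a 1:1 Langmuir model. For competition, β (0.25 μM) was premixed with peptide (1.5 nM–100 μM) and injected. IC50 came from % binding inhibition; Ki = (1 + KA[β])/IC50 and ΔG = RT ln Ki.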

[2] = Inhibition of Escherichia coli DNA polymerase 3
[3] = Inhibition of Escherichia coli DNA polymerase 3 subunit beta-dependent elongation activity expressed in Escherichia coli BL21 after 2 hrs by competitive biochemical assay
Method in brief: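 Assay run in 40 mM HEPES pH 7.5 with 80 mM K-glutamate, BSA, 16% glycerol, NP40 and 8 mM DTT. Primed 30/90-mer duplex (1 nM) was loaded at 37 C with SSB (90 nM), ATP (200 μM) and MgCl2 (7.5 mM), then γ complex (1 nM) and β dimer (5 nM). Mixtures took peptide or DMSO for 5 min at RT plus 2 h at 4 C.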

[4] = Binding affinity to Escherichia coli DNA polymerase 3 subunit beta expressed in Escherichia coli BL21 by ITC assay
Method in brief: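 ITC at 25 C: peptide (400 μM) was injected in 2 μL steps into His-tagged β clamp (20 or 30 μM) in 10 mM Hepes pH 7.4, 0.15 M NaCl, 3 mM EDTA, 0.005% P20. Heats were corrected using peptide-into-buffer controls.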

Escherichia coli [5] = assay: Ratio of ull length DNA polymerase 4 IC50 to compound IC50 for Escherichia coli DNA polymerase 3 subunit beta by SPR analysis
Escherichia coli [6] = assay: Ratio of ull length DNA polymerase 4 Kd to compound Kd for Escherichia coli DNA polymerase 3 subunit beta by ITC assay
[7] = Binding affinity to Escherichia coli DNA polymerase 3 subunit beta expressed in Escherichia coli BL21 assessed as dissociation constant by SPR analysis; method in brief: as §1

Row | Molecule | pIC50 [1] | pIC50 [3] | Ratio IC50 (Escherichia coli [5]) | Ratio (Escherichia coli [6]) | Ka (inhibitor association constant, 1/M; higher = tighter) [1] [×10⁶ /M] | pKi [2] | pKd [4] | pKd [7]
1 | CCOc1cc(/C=C2\SC(=S)N(CC(=O)O)C2=O)c(Br)c(Br)c1O | – | – | – | – | – | 5.00 | – | –
2 | CC(C)C[C@H](NC(=O)[C@H](CC(=O)O)NC(=O)[C@H](CC(C)C)NC(=O)[C@@H](N)CCC(N)=O)C(=O)N[C@@H](Cc1ccccc1)C(=O)O | 4.91 | – | – | – | 0.11 | – | – | –
3 | CC(=O)N[C@@H](CCC(N)=O)C(=O)N[C@@H](CC(C)C)C(=O)N[C@@H](CC(=O)O)C(=O)N[C@@H](CC(C)C)C(=O)N[C@@H](Cc1ccccc1)C(=O)O | 5.95 | 5.35 | – | – | 1.2 | – | 6.21 | –
4 | CC(=O)N[C@@H](CCC(N)=O)C(=O)N[C@@H](CC1CCCCC1)C(=O)N[C@@H](CC(=O)O)C(=O)N[C@@H](CC(C)C)C(=O)N[C@@H](Cc1ccc(Cl)c(Cl)c1)C(=O)O (Ac-Q[Cha]DL[Phe(3,4-Cl2)]-OH) | – | 6.90 | 4 | 4 | – | – | 7.26 | –
5 | CC(=O)N[C@@H](CCC(N)=O)C(=O)N[C@@H](CCC1CCCCC1)C(=O)N[C@@H](CC(=O)O)C(=O)N[C@@H](CC(C)C)C(=O)N[C@@H](Cc1ccccc1)C(=O)O (Ac-Q[hCha]DLF-OH) | 4.08 | – | – | – | 0.0164 | – | – | –
6 | H-RQLVFL-OH | 3.59 | – | – | – | – | – | – | –
7 | H-RQLVLF-OH | 5.06 | 5.15 | – | – | 0.15 | – | 5.63 | –
8 | H-RQLVLGL-OH | 5.05 | – | – | – | 0.15 | – | 5.80 | 6.55
9 | H-RQLVLL-OH | 4.67 | – | – | – | 0.0063 | – | – | –

More lines, in order of rising pIC50 [1], values ahead:

Row | pIC50 [1] | pIC50 [3] | Ratio IC50 (Escherichia coli [5]) | Ratio (Escherichia coli [6]) | Molecule | Ka (inhibitor association constant, 1/M; higher = tighter) [1] [×10⁶ /M] | pKi [2] | pKd [4] | pKd [7]
10 | 6.00 | – | – | – | CC(=O)N[C@@H](CCC(N)=O)C(=O)N[C@@H](CC(C)(C)C)C(=O)N[C@@H](CC(=O)O)C(=O)N[C@@H](CC(C)C)C(=O)N[C@@H](Cc1ccccc1)C(=O)O (Ac-Q[tBuAla]DLF-OH) | 1.36 | – | – | –
11 | 6.13 | – | – | – | CC(=O)N[C@@H](CCC(N)=O)C(=O)N[C@@H](CCC(C)C)C(=O)N[C@@H](CC(=O)O)C(=O)N[C@@H](CC(C)C)C(=O)N[C@@H](Cc1ccccc1)C(=O)O | 1.84 | – | – | –
12 | 6.59 | 5.70 | – | – | CC(=O)N[C@@H](CCC(N)=O)C(=O)N[C@@H](CC1CCCCC1)C(=O)N[C@@H](CC(=O)O)C(=O)N[C@@H](CC(C)C)C(=O)N[C@@H](Cc1ccc(C)cc1)C(=O)O (Ac-Q[Cha]DL[Phe(4-Me)]-OH) | 8.43 | – | 6.44 | –
13 | 6.77 | 5.55 | – | – | CC(=O)N[C@@H](CCC(N)=O)C(=O)N[C@@H](CC1CCCCC1)C(=O)N[C@@H](CC(=O)O)C(=O)N[C@@H](CC(C)C)C(=O)N[C@@H](Cc1ccccc1)C(=O)O (Ac-Q[Cha]DLF-OH) | 8.01 | – | 6.65 | –
14 | 6.80 | 6.52 | – | – | CC(=O)N[C@@H](CCC(N)=O)C(=O)N[C@@H](CC1CCCCC1)C(=O)N[C@@H](CC(=O)O)C(=O)N[C@@H](CC(C)C)C(=O)N[C@@H](Cc1ccc(Cl)cc1)C(=O)O (Ac-Q[Cha]DL[Phe(4-Cl)]-OH) | 13.7 | – | 7.05 | –
15 | 7.02 | 6.60 | – | – | CC(=O)N[C@@H](CCC(N)=O)C(=O)N[C@@H](CC1CCCCC1)C(=O)N[C@@H](CC(=O)O)C(=O)N[C@@H](CC(C)C)C(=O)N[C@@H](Cc1ccc(Br)cc1)C(=O)O (Ac-Q[Cha]DL[Phe(4-Br)]-OH) | 13.49 | – | 6.87 | –
